The source made the active and inactive calls. The rule behind the calls is not given here.

Test [1] has as its target Neuronal acetylcholine receptor; alpha4/beta2 (Homo sapiens) (UniProt P17787+P43681). The experiment in a line: Binding affinity to human nAChR-alpha-4-beta-2 in HEK293 cells. The format is cell-based. In outline:
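Cloned human α4β2 nAChR in HEK-293 cell membranes, tested by SPA radioligand binding. Used [3H]epibatidine 1 nM, WGA-coated PVT beads 1 mg/well and 30 µg membrane protein/well, in Tris-HCl buffer (50 mM, 150 mM NaCl, 5 mM KCl, pH 7.4). Nonspecific binding defined with 10 µM epibatidine. Incubated 2-4 h at room temperature and read by scintillation counting. 4-parameter logistic IC50 converted to Ki by Cheng-Prusoff.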

The target of test [2] is Neuronal acetylcholine receptor; alpha3/beta4 (Homo sapiens) (UniProt P30926+P32297). The experiment in a line: Binding affinity to human nAChR-alpha-3-beta-4 in HEK293 cells. In kind it is cell-based. The essentials: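 Scintillation proximity assay on membranes from HEK-293 cells expressing cloned human α3β4 nAChR. [3H]epibatidine 2 nM, WGA-coated PVT beads 1.5 mg/well, 30 µg membrane protein/well, in 50 mM Tris-HCl, 150 mM NaCl, 5 mM KCl, pH 7.4. Nonspecific binding defined with 10 µM epibatidine. Equilibrated 2-4 h at room temperature, then scintillation counted. IC50 from 4-parameter logistic fit, converted to Ki by Cheng-Prusoff.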

Consider `Cc1cc(/C=C/C23CC(CN2)C3)on1`, for which the result in test [1] and in test [2] was inactive.
With `c1cncc(OCC23CC(CN2)C3)c1`, the outcome in test [1] and in test [2] was inactive.
Turning to `Cc1cc(C23CC(CN2)C3)on1`, the outcome in test [1] and in test [2] was inactive.
Turning to `Clc1ccc(OCC23CC(CN2)C3)cn1`, the result in test [1] and in test [2] was inactive.
For `Cc1cc(CCC23CC(CN2)C3)on1`, the result in test [1] and in test [2] was inactive.
`c1ccc(OCC23CC(CN2)C3)cc1`: the outcome in test [1] and in test [2] was inactive.

The values above are taken from ChEMBL document CHEMBL1142518, “Potential nicotinic acetylcholine receptor ligands from 2,4-methanoproline derivatives” (J Med Chem, 2008).
